These results are taken from ChEMBL document CHEMBL4196106, “From Naproxen Repurposing to Naproxen Analogues and Their Antiviral Activity against Influenza A Virus” (J Med Chem, 2018).

Each structure is given as a SMILES string. The source made the active and inactive calls. The calls are words filed in the database; no cut-off is given here.

Series [1] concerns Influenza A virus. Put plainly: Antiviral activity against Influenza A virus (A/Puerto Rico/8/1934(H1N1)) infected in C57BL/6J mouse assessed as increase in mouse survival at 8 mg/mouse/day, ip qd treated up to day 2 starting at 5 to 10 mins post infection measured at day 12. Format: functional, organism-based. The essentials: (§1)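 Intranasal A/PR/8/34 challenge at 500 PFU in female C57BL/6J mice, 5–6 weeks old, under ketamine/xylazine. Dosing was i.p. once daily on days 0, 1 and 2, starting 5–10 min post-inoculation; 1 mg/mouse is 50 mg/kg and 8 mg/mouse is 400 mg/kg. There were 10 mice per group, with saline vehicle. Survival and body weight were scored daily, with 20% weight loss as the mortality endpoint.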

In series [2] the test system is Influenza A virus. The series can be described thus: Antiviral activity against Influenza A virus (A/Puerto Rico/8/1934(H1N1)) infected in C57BL/6J mouse assessed as decrease in viral load in bronchoalveolar lavage at 8 mg/mouse/day, ip qd treated up to day 2 starting at 5 to 10 mins post infection relative to control. Format: functional. The essentials: (§2)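 Female C57BL/6J mice, 5–6 weeks old, were anaesthetised with ketamine/xylazine (43/5 mg/kg) and inoculated intranasally with A/PR/8/34 at 500 PFU. Treatment was i.p. once daily on days 0, 1 and 2, starting 5–10 min after inoculation; 1 mg/mouse is 50 mg/kg and 8 mg/mouse is 400 mg/kg. BAL infectious titre was measured by plaque assay against saline-treated mice.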

The subject of series [3] is Influenza A virus. Put plainly: Antiviral activity against Influenza A virus (A/Puerto Rico/8/1934(H1N1)) infected in C57BL/6J mouse assessed as recovery of weight loss at 8 mg/mouse/day, ip qd […] starting at 5 to 10 mins post infection measured up to day 12. The class given is functional, organism-based.
The test system of series [4] is MDCK. Put plainly: Inhibition of nucleoprotein/polymerase acidic protein (1 to 27 residues) interaction in Influenza A virus (A/WSN/1933 (H1N1)) infected in MDCK cells by Western blot analysis. The class given is cell-based. The essentials:
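MDCK cells were infected with A/WSN/33 at MOI 2 for 18 h and lysed in PBS with protease inhibitors and 0.5% NP40 by freezing; nucleic acids were not digested. Streptavidin beads loaded with 250 µM biotinylated PA(1-27) were incubated with the lysate 18 h at 4 °C, with or without compound. Bound NP was detected by anti-NP monoclonal western blot.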

Series [5] can be described thus: Binding affinity to biotin labelled Influenza A virus nucleoprotein by surface plasmon resonance analysis.
Series [6] has as its system Influenza A virus. Put plainly: Stabilization of Influenza A virus nucleoprotein assessed as melting temperature at 5 to 15 uM measured for 5 mins. The essentials:
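Recombinant NP, over 80% monomeric, was used at 5–15 µM with compound at a 1:1 ratio in 20 mM Tris pH 7.4, 50 mM NaCl. Mean size was followed by dynamic light scattering (10 scans over 5 min per point) while heating at 1 °C/min up to 70–80 °C. Tm was taken from the maximum of the first-derivative curve, and analyses were done in triplicate.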

The test system of series [7] is Influenza A virus. The series can be described thus: Antiviral activity against Influenza A virus (A/WSN/1933(H1N1)) infected in MDCK cells at MOI of 2 assessed as decrease in viral load after 18 hrs by immunofluorescence analysis. The class given is functional, organism-based. The essentials:
(§3)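 MDCK or A549 cells, 0.32 x 10^6 per well, were held 24 h serum-free to 80% confluence and then infected at MOI 2. Compound (0.1–500 µM) or vehicle was added right after virus adsorption. At 18 h, viral NP was read by immunofluorescence and corrected for cell number by DAPI. Runs were in triplicate, repeated at least twice, and IC50 came from a dose-response fit.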

Series [8] is described as follows: Binding affinity to Influenza A virus nucleoprotein by surface plasmon resonance analysis. (In general: SPR reads the build-up and loss of mass on a sensor chip optically.)
Series [9] is described as follows: Selectivity index, ratio of CC50 for human A549 cells to IC50 for Influenza A virus (A/Udorn/1972 (H3N2)) after 18 hrs. The class given is toxicity. As to conditions: read-out: Ratio CC50/IC50.
Series [10] deals with Influenza A virus. The series can be described thus: Antiviral activity against Influenza A virus (A/Puerto Rico/8/1934(H1N1)) infected in C57BL/6J mouse assessed as recovery of weight loss at 1 mg/mouse/day, ip qd treated up to day 2 starting at 5 to 10 mins post infection measured up to day 12 relative to control. The class given is functional. The essentials: as §1
The subject of series [11] is Influenza A virus. Put plainly: Stabilization of Influenza A virus nucleoprotein assessed as melting temperature at 5 to 15 uM measured for 10 mins.
Series [12] can be described thus: Selectivity index, ratio of CC50 for MDCK cells to IC50 for Influenza A virus (A/WSN/1933(H1N1)) infected in MDCK cells at MOI of 2 after 18 hrs. The class given is toxicity, cell-based. The conditions noted are these: dog, read-out: Ratio CC50/IC50.
Series [13] is described as follows: Cytotoxicity against MDCK cells assessed as reduction in cell viability after 24 to 72 hrs by MTT assay. The conditions noted are these: dog. In general terms: Formazan colour is commonly taken as a measure of viable cells.
Series [14] has as its system Influenza A virus. Put plainly: Antiviral activity against Influenza A virus (A/Udorn/1972 (H3N2)) infected in human A549 cells assessed as decrease in viral load after 18 hrs by immunofluorescence analysis. The class given is functional, organism-based. The conditions noted are these: A549, 18 h. The essentials:
as §3

Series [15] concerns Influenza A virus. The series can be described thus: microbe, parasite or virus in culture. The conditions noted are these: MDCK, 18 h.
Series [16] in a line: Selectivity index, ratio of CC50 for MDCK cells to IC50 for Influenza A virus (A/WSN/1933(H1N1)) infected in MDCK cells at MOI of 10^-3 after 48 hrs. The class given is toxicity, cell-based. As to conditions: dog, read-out: Ratio CC50/IC50.
Series [17] in a line: Cytotoxicity against human A549 cells assessed as reduction in cell viability after 48 hrs by MTT assay. Format: cell-based. The essentials:
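Cells were seeded at 3.2 x 10^5 per well and kept 1 day at 37 °C in MEM without serum. Serial compound dilutions were added and cells incubated a further 48 h. The MTT read-out was absorbance at 550 nm minus 650 nm, and CC50 was taken from a dose-response fit.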

The nature of series [18]: Cytotoxicity against MDCK cells assessed as reduction in cell viability after 48 hrs by trypan blue staining based method. More on the design: species or system Canis lupus familiaris. The conditions noted are these: dog. The essentials:
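MDCK cells, 3.2 x 10^5 per well, were grown 24 h and then exposed to serial compound dilutions under the same conditions as the MTT test. At 48 h, cells were washed, trypsinised and stained with Trypan blue, and viable and dead cells were counted by phase-contrast microscopy.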

For series [19], the system named is Influenza A virus. The conditions noted are these: 50 uM.
The nature of series [20]: Selectivity index, ratio of CC50 for MDCK cells to IC50 for Influenza A virus (A/Udorn/1972 (H3N2)) infected in MDCK cells at MOI of 2 after 18 hrs. Format: toxicity, cell-based. The conditions noted are these: dog, read-out: Ratio CC50/IC50.
Series [21] has as its system Influenza A virus. The series can be described thus: Antiviral activity against Influenza A virus (A/Puerto Rico/8/1934(H1N1)) infected in C57BL/6J mouse assessed as decrease in viral load in bronchoalveolar lavage at 1 mg/mouse/day, ip qd treated up to day 2 starting at 5 to 10 mins post infection relative to control. The class given is functional. The essentials: as §2

Series [22] has as its system Influenza A virus. Put plainly: Antiviral activity against Influenza A virus (A/WSN/1933(H1N1)) infected in MDCK cells at MOI of 10^-3 assessed as decrease in viral load after 48 hrs by crystal violet staining-based plaque assay. The class given is functional, organism-based. The essentials:
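Serum-starved MDCK cells, 0.32 x 10^6 per well, were infected with A/WSN/33 at MOI 10^-3 (multi-cycle). Compound (0.1–500 µM) or vehicle was added immediately after adsorption. After 48 h, titres in clarified supernatant were read by plaque assay with crystal violet. Runs were in triplicate, repeated at least twice, and IC50 came from a dose-response fit.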

The subject of series [23] is Influenza A virus. Put plainly: Inhibition of Influenza A virus nucleoprotein/polymerase acidic protein (1 to 27 residues) complex formation at 100 nM by surface plasmon resonance analysis. The essentials: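 Biotinylated PA(1-27) was captured on the chip at about 1500 RU, with a scrambled peptide on the same chip at similar RU. NP (12–2500 nM), alone or as NP-DNA complex, was injected with or without compound up to 50 µM. Running buffer was 20 mM Tris-HCl pH 7.4, 300 mM NaCl, 0.005% P20, at 25 °C and 30 µl/min. Regeneration used guanidinium chloride then 10 mM NaOH.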

The nature of series [24]: Safety index, ratio of compound CC50 to naproxen CC50 for MDCK cells by MTT assay. The class given is ADME, cell-based, Canis lupus familiaris. The conditions noted are these: dog.
The nature of series [25]: Selectivity index, ratio of CC50 for MDCK cells to IC50 for pandemic Influenza A virus (A/Netherlands/602/09(H1N1)) infected in MDCK cells at MOI of 10^-3 after 18 hrs. The conditions noted are these: dog, read-out: Ratio CC50/IC50. Format: toxicity, cell-based.
In series [26] the test system is Influenza A virus. Put plainly: Antiviral activity against pandemic Influenza A virus (A/Netherlands/602/09(H1N1)) infected in MDCK cells at MOI of 10^-3 assessed as decrease in viral load after 18 hrs by immunofluorescence analysis. The class given is functional, organism-based.
Series [27] concerns Influenza A virus. Put plainly: Antiviral activity against Influenza A virus (A/Udorn/1972 (H3N2)) infected in MDCK cells at MOI of 2 assessed as decrease in viral load after 18 hrs by immunofluorescence analysis. Format: functional, organism-based. The essentials: as §3
Series [28] concerns A549. The series can be described thus: Downregulation of COX2 level in human A549 cells infected with Influenza A virus at MOI of 2 at 100 uM after 18 hrs in presence of gamma-ATP by immunofluorescence analysis. The conditions noted are these: a549, 18 h. The class given is cell-based. The essentials: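 A549 cells were pretreated with compound for 30 min, then either infected with IAV at MOI 2 for 18 h or activated with 100 µM γ-ATP for 1 h with or without compound. Cells were fixed in 3% PFA and permeabilised with 0.1% triton. COX2 was immunostained overnight with a primary antibody and detected with an Alexa 647 secondary.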

Regarding `CCOC(=O)C1=C[C@@H](OC(CC)CC)[C@H](NC(C)=O)[C@@H](N)C1` [OSELTAMIVIR], in series [1], the result was Active. In addition, in series [2], the “fold change (FC)” value was determined as 260. In addition, the outcome in series [3] was inactive.
In general, Ki refers to a dissociation constant, usually derived from enzyme kinetics or from competition with a known ligand. Low values mean a stronger hold on the target, high ones a looser hold on the target. In the case of `COc1ccc2cc(C(CC(=O)O)CC(=O)O)ccc2c1`, the “inhibition (active/not active)” value in series [4] is “inactive”. The Ki in series [5] was found to be 800 nM. Besides, the Tm in series [6] lay within 25 to 45 °C.
Broadly, the IC50 is the concentration that gives 50% inhibition. As usually defined, the CC50 is the concentration giving 50% cytotoxicity. For `COc1ccc2cc([C@H](C)C(=O)O)ccc2c1` [NAPROXEN], the IC50 in [7] was 100 µM; in series [14], 112 µM; in series [15] it was 120 µM; in series [22], 16 µM. The Ki in [8] is 250 nM. In series [4], the “inhibition (active/not active)” value is “inactive”. Also, the selectivity ratio at 18 h in series [9] was found to be 12.5; in [12], 14; in series [20], 12. The Activity in series [10] came out at 85%. The Tm in series [11] is 41 °C. The CC50 in [13] turned out to be 1.4 mM. Also, in series [16], the selectivity ratio at 48 h was found to be 87. Besides, the CC50 at 48 h in [17] was 1.4 mM; in [18], 1 mM. For the same compound, the inhibition result in [19] and in series [23] was “inactive” throughout. Moreover, in [21], the “fold change (FC)” value is given as 2.
As to `COc1ccc2cc(-c3c(C(=O)[O-])ccc(Oc4ccc(N)cc4)c3C(=O)[O-])ccc2c1.[Na+].[Na+]`, the half-maximal inhibitory concentration (IC50) in series [7] came to 13 µM; in [14], 17 µM; in series [26] it was 0.7 µM; in [27] it was 13 µM; in series [22], 1.3 µM. In [8], this compound displayed an inhibition constant (Ki) of 30 nM. In series [4], the “inhibition (active/not active)” value is “Active”. The selectivity ratio at 18 h came to 706 in series [9], 923 in [12], 17100 in series [25] and 923 in [20]. For the same compound, the selectivity ratio in series [24] amounted to 10. Moreover, the Tm in [11] was determined as 48 °C. Further, the selectivity ratio at 48 h in series [16] turned out to be 9230. The CC50 at 48 h in series [18] was at least 10 mM. Also, the Activity entry in series [28] is reported as “Non-Toxic”.
For the compound `COc1ccc2cc(-c3c(C(=O)O)cc(Oc4ccc(N)cc4)cc3C(=O)O)ccc2c1`, in [4], the “inhibition (active/not active)” value was “Active”. In addition, the selectivity ratio in series [24] stood at 10. Further, the Tm in series [11] fell in the range of 38 to 47 °C. Moreover, in series [25], the selectivity ratio at 18 h is 619. Besides, the IC50 in series [26] was found to be 21 µM. Also, the CC50 at 48 h in [18] was at least 10 mM.
